Measurements published in ChEMBL document CHEMBL5126648, “Charting the Chemical Space of Acrylamide-Based Inhibitors of zDHHC20” (ACS Med Chem Lett, 2022).
Active and inactive are the calls of the source. No cut-off for these calls is given here.

How the values were obtained:
[1] = target: T1, Palmitoyltransferase ZDHHC20 (Homo sapiens, UniProt Q5W0Z9); assay: Inhibition of human myc-His6-tagged zDHHC20 expressed in HEK293T cells using 5-FAM-GTQGCMGLPCVVM-COOH as substrate preincubated for 1 hr followed by substrate addition and measured at 1 min interval for 2 hrs in presence of palmitoyl-CoA by fluorescence polarization assay
T1 sequence (Q5W0Z9 whole entry): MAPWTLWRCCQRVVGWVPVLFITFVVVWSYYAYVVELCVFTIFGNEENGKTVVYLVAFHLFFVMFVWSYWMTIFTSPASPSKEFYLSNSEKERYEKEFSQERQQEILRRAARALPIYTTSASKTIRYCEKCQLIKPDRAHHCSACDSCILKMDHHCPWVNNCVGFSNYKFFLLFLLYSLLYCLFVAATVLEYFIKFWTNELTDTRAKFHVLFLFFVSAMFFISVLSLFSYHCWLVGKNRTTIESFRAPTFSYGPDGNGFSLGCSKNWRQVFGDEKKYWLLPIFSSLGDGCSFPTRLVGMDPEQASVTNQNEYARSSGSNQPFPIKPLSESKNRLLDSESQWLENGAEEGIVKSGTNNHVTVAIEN
Method in brief: (§1)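 Purified zDHHC20 run in the acyl-cLIP assay, an earlier adaptation by the same group. Enzyme-mediated acylation of a peptide is read as polarized fluorescence.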

[2] = target: T2, Palmitoyltransferase ZDHHC2 (Homo sapiens, UniProt Q9UIJ5); assay: Inhibition of human myc-His6-tagged zDHHC2 expressed in HEK293T cells using 5-FAM-GTQGCMGLPCVVM-COOH as substrate preincubated for 30 mins followed by substrate addition and measured at 1 min interval for 2 hrs in presence of palmitoyl-CoA by fluorescence polarization assay
T2 sequence (Q9UIJ5 whole entry): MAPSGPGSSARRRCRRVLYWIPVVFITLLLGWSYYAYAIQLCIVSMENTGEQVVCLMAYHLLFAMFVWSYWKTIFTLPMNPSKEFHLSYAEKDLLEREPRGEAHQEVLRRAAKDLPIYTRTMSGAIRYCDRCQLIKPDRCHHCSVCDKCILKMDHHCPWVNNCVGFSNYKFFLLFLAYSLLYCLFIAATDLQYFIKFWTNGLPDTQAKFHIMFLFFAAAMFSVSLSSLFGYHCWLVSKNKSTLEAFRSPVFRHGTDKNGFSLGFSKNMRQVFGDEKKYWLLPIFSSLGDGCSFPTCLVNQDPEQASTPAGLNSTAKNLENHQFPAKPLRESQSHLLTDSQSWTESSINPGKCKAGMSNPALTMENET

[3] = target: T3, Palmitoyltransferase ZDHHC20 (Homo sapiens) (UniProt Q5W0Z9); assay: Inhibition of human myc-His6-tagged zDHHC20 expressed in HEK293T cells at 10 uM using 5-FAM-GTQGCMGLPCVVM-COOH as substrate preincubated for 1 hr followed by substrate addition and measured at 1 min interval for 2 hrs in presence of palmitoyl-CoA by fluorescence polarization assay; conditions: time 3.0 hrs; method in brief: as §1
T3 sequence (whole entry): T1 sequence (Q5W0Z9 whole entry)

[4] = Lipophilicity, log P of compound; format: physicochemical; conditions: octanol/water
[5] = target: T3, Palmitoyltransferase ZDHHC20 (Homo sapiens); assay: Binding affinity to human myc-His6-tagged zDHHC20 expressed in HEK293T cells at 1 uM measured after 1 hr by TAMRA-azide-labelled in-gel fluorescence analysis; format: cell-based
Method in brief: (§2)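 Myc-tagged enzyme overexpressed in HEK293T cells; cells treated with probe at 1 μM for 1 h. Lysates then clicked to TAMRA-azide, proteins resolved by SDS-PAGE and read by in-gel fluorescence. Expression checked by anti-myc Western blot. n = 2.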

[6] = target: T4, Palmitoyltransferase ZDHHC2 (Homo sapiens) (UniProt Q9UIJ5); assay: Binding affinity to human myc-His6-tagged zDHHC2 expressed in HEK293T cells at 1 uM measured after 1 hr by TAMRA-azide-labelled in-gel fluorescence analysis; format: cell-based; method in brief: as §2
T4 sequence (whole entry): T2 sequence (Q9UIJ5 whole entry)

[7] = target: T4, Palmitoyltransferase ZDHHC2 (Homo sapiens); assay: Inhibition of human myc-His6-tagged zDHHC2 expressed in HEK293T cells at 10 uM using 5-FAM-GTQGCMGLPCVVM-COOH as substrate preincubated for 30 mins followed by substrate addition and measured at 1 min interval for 2 hrs in presence of palmitoyl-CoA by fluorescence polarization assay; conditions: time 150.0 min

Row | Structure (SMILES) | IC50 [1] | IC50 [2] | logP [4] | also measured
1 | CCCCCCCCCCCCCCN(CC#N)C(=O)/C=C\C(=O)O | 3450 nM |  |  | 
2 | CCCCCCCCCCCCCCC(Br)C(=O)O (centres undefined) | 5550 nM | 2020 nM |  | 
3 | C=CC(=O)NCCCCCCCCCCCCCC | 21400 nM | 59900 nM |  | 
4 | CCCCCCCCCCCCCCNC(=O)/C=C\C(=O)Oc1ccccc1 |  | 2020 nM |  | inhibition [3]: 50%
5 | CCCCCCCCCCCCCCNC(=O)/C=C\C(=O)OC |  |  |  | inhibition [3]: Active
6 | CCCCCCCCCCCCCCNC(=O)/C=C\C(=O)OCC#N | 2870 nM | 2660 nM |  | 
7 | CCCCCCCCCCCCCCNC(=O)/C=C\C(=O)OCc1cn(CCCNC(=O)CCNC(=O)[C@H](O)C(C)(C)CO)nn1 | 9730 nM |  | 3.33 | 
8 | C#CCN(CCCCCCCCCCCCCC)C(=O)C=C |  |  |  | Activity [5]: Active; Activity [6]: Active
9 | C=CC(=O)N(CC#N)CCCCCCCCCCCCCC | 1350 nM | 590 nM | 5.48 | inhibition [7]: Active
10 | CCCCCCCCCCCCCCNC(=O)/C=C\C(=O)OCc1cn(CCOCCOCCOCCO)nn1 |  |  | 4.55 | inhibition [3]: Active
11 | C#CCOC(=O)/C=C/C(=O)NCCCCCCCCCCCCCC |  |  |  | Activity [5]: Active; Activity [6]: Active
12 | C=CC(=O)N(CC#N)CCOCCCCCCCCCCC | 1970 nM |  | 4.1 | inhibition [7]: Active
13 | C#CCOC(=O)/C=C\C(=O)NCCCCCCCCCCCCCC | 3430 nM |  |  | Activity [5]: Active; Activity [6]: Active; inhibition [7]: Active
